According to ChEMBL document CHEMBL1671716, “Antimicrobial susceptibility patterns for recent clinical isolates of anaerobic bacteria in South Korea” (2010):

Key:
Format in all cases: functional
Finegoldia magna [1] = experiment: Antimicrobial activity against Finegoldia magna assessed as percent resistant isolates after 48 hrs by agar dilution method in presence of 4 ug/ml beta-lactamase inhibitor Tazobactam
How it was run: (§1)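 CLSI agar dilution on recent Korean clinical anaerobe isolates. Inoculum 10^5 CFU per spot by replicator. Plates incubated in an anaerobic chamber at 37°C for 48 h. For piperacillin plus tazobactam, tazobactam was held constant at 4 μg/ml. Resistance and susceptibility rates derived from MICs.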

Schaalia odontolytica = experiment: Antimicrobial activity against Actinomyces odontolyticus assessed as percent resistant isolates after 48 hrs by agar dilution method in presence of 4 ug/ml beta-lactamase inhibitor Tazobactam; how it was run: as §1
Eggerthella lenta [2] = experiment: Antimicrobial activity against Eubacterium lentum after 48 hrs by agar dilution method in presence of 4 ug/ml beta-lactamase inhibitor Tazobactam
How it was run: (§2)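 CLSI agar dilution (M11-A7); inoculum 10^5 CFU applied by replicator; plates incubated anaerobically 48 h at 37°C. For piperacillin-tazobactam, tazobactam held constant at 4 μg/ml.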

Fusobacterium nucleatum = experiment: Antimicrobial activity against Fusobacterium nucleatum after 48 hrs by agar dilution method in presence of 4 ug/ml beta-lactamase inhibitor Tazobactam; how it was run: as §2
Actinomyces israelii = experiment: Antimicrobial activity against Actinomyces israelii assessed as percent resistant isolates after 48 hrs by agar dilution method in presence of 4 ug/ml beta-lactamase inhibitor Tazobactam; how it was run: as §1
Schaalia meyeri = experiment: Antimicrobial activity against Actinomyces meyeri after 48 hrs by agar dilution method in presence of 4 ug/ml beta-lactamase inhibitor Tazobactam
How it was run: (§3)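 MICs by CLSI agar dilution for piperacillin combined with tazobactam, with tazobactam held constant at 4 μg/ml. Clinical anaerobe isolates inoculated at 10^5 CFU by Steers replicator. Plates kept in an anaerobic chamber at 37°C for 48 h.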

Prevotella bivia [3] = experiment: Antimicrobial activity against Prevotella bivia assessed as percent susceptible isolates after 48 hrs by agar dilution method in presence of 4 ug/ml beta-lactamase inhibitor Tazobactam; how it was run: as §2
[4] = test system: Peptoniphilus asaccharolyticus; experiment: Antimicrobial activity against Peptoniphilus asaccharolyticus after 48 hrs by agar dilution method in presence of 4 ug/ml beta-lactamase inhibitor Tazobactam; how it was run: as §2
Prevotella bivia [5] = experiment: Antimicrobial activity against Prevotella bivia after 48 hrs by agar dilution method in presence of 4 ug/ml beta-lactamase inhibitor Tazobactam; how it was run: as §2
Bifidobacterium sp. [6] = experiment: Antimicrobial activity against Bifidobacterium sp. assessed as percent resistant isolates after 48 hrs by agar dilution method in presence of 4 ug/ml beta-lactamase inhibitor Tazobactam; how it was run: as §1
Bacteroides ovatus [7] = experiment: Antimicrobial activity against Bacteroides ovatus assessed as percent resistant isolates after 48 hrs by agar dilution method in presence of 4 ug/ml beta-lactamase inhibitor Tazobactam; how it was run: as §1
[8] = test system: Bacteroides thetaiotaomicron; experiment: Antimicrobial activity against Bacteroides thetaiotaomicron assessed as percent susceptible isolates after 48 hrs by agar dilution method in presence of 4 ug/ml beta-lactamase inhibitor Tazobactam
Phocaeicola vulgatus [9] = experiment: Antimicrobial activity against Bacteroides vulgatus assessed as percent resistant isolates after 48 hrs by agar dilution method in presence of 4 ug/ml beta-lactamase inhibitor Tazobactam; how it was run: as §1
Bacteroides ovatus [10] = experiment: Antimicrobial activity against Bacteroides ovatus after 48 hrs by agar dilution method in presence of 4 ug/ml beta-lactamase inhibitor Tazobactam; how it was run: as §3
Bifidobacterium sp. [11] = experiment: Antimicrobial activity against Bifidobacterium sp. after 48 hrs by agar dilution method in presence of 4 ug/ml beta-lactamase inhibitor Tazobactam; how it was run: as §3
Finegoldia magna [12] = experiment: Antimicrobial activity against Finegoldia magna assessed as percent susceptible isolates after 48 hrs by agar dilution method in presence of 4 ug/ml beta-lactamase inhibitor Tazobactam; how it was run: as §2
Bacteroides caccae = experiment: Antimicrobial activity against Bacteroides caccae assessed as percent susceptible isolates after 48 hrs by agar dilution method in presence of 4 ug/ml beta-lactamase inhibitor Tazobactam
Phocaeicola vulgatus [13] = experiment: Antimicrobial activity against Bacteroides vulgatus assessed as percent susceptible isolates after 48 hrs by agar dilution method in presence of 4 ug/ml beta-lactamase inhibitor Tazobactam
Clostridioides difficile = experiment: Antimicrobial activity against Clostridium difficile assessed as percent susceptible isolates after 48 hrs by agar dilution method in presence of 4 ug/ml beta-lactamase inhibitor Tazobactam; how it was run: as §2
Prevotella bivia [14] = experiment: Antimicrobial activity against Prevotella bivia assessed as percent resistant isolates after 48 hrs by agar dilution method in presence of 4 ug/ml beta-lactamase inhibitor Tazobactam; how it was run: as §1
[15] = test system: Parabacteroides distasonis; experiment: Antimicrobial activity against Bacteroides distasonis assessed as percent resistant isolates after 48 hrs by agar dilution method in presence of 4 ug/ml beta-lactamase inhibitor Tazobactam; how it was run: as §1
Prevotella intermedia = experiment: Antimicrobial activity against Prevotella intermedia assessed as percent susceptible isolates after 48 hrs by agar dilution method in presence of 4 ug/ml beta-lactamase inhibitor Tazobactam; how it was run: as §2
Eggerthella lenta [16] = experiment: Antimicrobial activity against Eubacterium lentum assessed as percent resistant isolates after 48 hrs by agar dilution method in presence of 4 ug/ml beta-lactamase inhibitor Tazobactam; how it was run: as §1
[17] = test system: Porphyromonas asaccharolytica; experiment: Antimicrobial activity against Porphyromonas asaccharolytica after 48 hrs by agar dilution method in presence of 4 ug/ml beta-lactamase inhibitor Tazobactam; how it was run: as §2

## CCN1CCN(C(=O)N[C@@H](C(=O)N[C@@H]2C(=O)N3[C@@H]2SC(C)(C)[C@@H]3C(=O)O)c2ccccc2)C(=O)C1=O [PIPERACILLIN]
Finegoldia magna [1]
  Activity: 0%
Schaalia odontolytica
  Activity: 0%
Eggerthella lenta [2]
  MIC50: 0.5 µg/mL
  MIC90: 8 µg/mL
Fusobacterium nucleatum
  MIC: 0.03 µg/mL
Actinomyces israelii
  Activity: 0%
Schaalia meyeri
  MIC50: 0.5 µg/mL
  MIC90: 8 µg/mL
Prevotella bivia [3]
  Activity: 100%
[4]
  MIC50: ≤ 0.03 µg/mL
  MIC90: 0.06 µg/mL
Prevotella bivia [5]
  MIC50: ≤ 0.03 µg/mL
  MIC90: 4 µg/mL
Bifidobacterium sp. [6]
  Activity: 0%
Bacteroides ovatus [7]
  Activity: 7%
[8]
  Activity: 89%
Phocaeicola vulgatus [9]
  Activity: 7%
Bacteroides ovatus [10]
  MIC50: 8 µg/mL
  MIC90: 64 µg/mL
Bifidobacterium sp. [11]
  MIC50: 0.5 µg/mL
  MIC90: 8 µg/mL
Finegoldia magna [12]
  Activity: 100%
Bacteroides caccae
  Activity: 89%
Phocaeicola vulgatus [13]
  Activity: 89%
Clostridioides difficile
  Activity: 100%
Prevotella bivia [14]
  Activity: 0%
[15]
  Activity: 7%
Prevotella intermedia
  Activity: 100%
Eggerthella lenta [16]
  Activity: 0%
[17]
  MIC: 0.03 µg/mL
